Assay [1] can be described thus: Vasodilatory activity in human vena saphena magna assessed as relaxation of phenylephrine-induced smooth muscle contraction at 10^-7 to 10^-4 M. In kind it is functional. The essentials:
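Saphenous vein rings came from 37 CABG patients. They were bathed in Tyrode's solution (mM: NaCl 137, KCl 5.4, CaCl2 1.8, MgCl2 0.9, Tris HCl 10, glucose 5; pH 7.4), equilibrated 45–60 min and washed every 15 min. Rings were precontracted with 10^-4 M phenylephrine, then given cumulative test agent at 10^-7 to 10^-4 M. Isometric relaxation was recorded, as means ± SE.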

A short description of assay [2]: Ionotropic effect in guinea pig ventricle papillary muscles assessed as lengthening of 50% repolarized cardiac action potential duration time at 10^-5 M by microelectrode technique relative to untreated control (reference value: 180 to 192 APD50 ms) in presence of 1 x 10^-6 M IKr channel blocker Sotalol. In kind it is functional, Cavia porcellus.
A short description of assay [3]: Ionotropic effect in guinea pig ventricle papillary muscles assessed as lengthening of 25% repolarized cardiac action potential duration time at 10^-4 M by microelectrode technique relative to untreated control (reference value: 120 to 131 APD25 ms) in presence of 1 x 10^-6 M IKr channel blocker Sotalol. In kind it is functional, Cavia porcellus.
A short description of assay [4]: Ionotropic effect in guinea pig ventricle papillary muscles assessed as lengthening of 10% repolarized cardiac action potential duration time at 10^-5 M by microelectrode technique relative to untreated control (reference value: 52 to 54 APD10 ms) in presence of 2 x 10^-5 M KATP channel blocker glibenclamide. In kind it is functional, Cavia porcellus.
Assay [5] in a line: Ionotropic effect in guinea pig ventricle papillary muscles assessed as lengthening of 10% repolarized cardiac action potential duration time at 10^-4 M by microelectrode technique relative to untreated control (reference value: 52 to 54 APD10 ms) in presence of 1 x 10^-6 M IKr channel blocker Sotalol. It counts as functional, Cavia porcellus.
Assay [6] can be described thus: Ionotropic effect in guinea pig right ventricle papillary muscles assessed as contraction force at 10^-6 M by force transduction assay relative to untreated control (reference value: 100%) in presence of 3.1 x 10^-6 M inward rectifier current blocker BaCl2. In kind it is functional, Cavia porcellus, Heart right ventricle.
The nature of assay [7]: Ionotropic effect in guinea pig ventricle papillary muscles assessed as lengthening of 10% repolarized cardiac action potential duration time at 10^-6 M by microelectrode technique relative to untreated control (reference value: 37 to 47 APD10 ms). In kind it is functional, Cavia porcellus, Papillary muscle.
Assay [8] in a line: Ionotropic effect in guinea pig ventricle papillary muscles assessed as lengthening of 50% repolarized cardiac action potential duration time at 10^-7 M by microelectrode technique relative to untreated control (reference value: 180 to 192 APD50 ms) in presence of 3.1 x 10^-6 M inward rectifier current blocker BaCl2. In kind it is functional, Cavia porcellus.
Assay [9] is described as follows: Ionotropic effect in guinea pig ventricle papillary muscles assessed as lengthening of 50% repolarized cardiac action potential duration time at 10^-4 M by microelectrode technique relative to untreated control (reference value: 180 to 192 APD50 ms) in presence of 3.1 x 10^-6 M inward rectifier current blocker BaCl2. It counts as functional, Cavia porcellus.
A short description of assay [10]: Ionotropic effect in guinea pig right ventricle papillary muscles assessed as contraction force at 10^-5 M by force transduction assay relative to untreated control (reference value: 100%) in presence of 3.1 x 10^-6 M inward rectifier current blocker BaCl2. It counts as functional, Cavia porcellus, Heart right ventricle.
A short description of assay [11]: Ionotropic effect in guinea pig ventricle papillary muscles assessed as lengthening of 10% repolarized cardiac action potential duration time at 10^-5 M by microelectrode technique relative to untreated control (reference value: 52 to 54 APD10 ms) in presence of 1 x 10^-6 M IKr channel blocker Sotalol. It counts as functional, Cavia porcellus.
Assay [12] is described as follows: Ionotropic effect in guinea pig ventricle papillary muscles assessed as lengthening of 50% repolarized cardiac action potential duration time at 10^-7 M by microelectrode technique relative to untreated control (reference value: 180 to 192 APD50 ms) in presence of 1 x 10^-6 M IKr channel blocker Sotalol. It counts as functional, Cavia porcellus.

Active and inactive are the calls of the source. The rule behind the calls is not given here.

As to `CCCOCCOC(=O)C1=C(C)NC=C([N+](=O)[O-])C1c1ccccc1OC(F)F` (configuration not stated), in assay [1], the result was Active. For the same compound, the Time in [2] turned out to be 199 ms; in assay [3], 142 ms; in [4] it was 61 ms; in [5], 55.7 ms; in assay [7], 41.4 ms; in [8], 210 ms. The Time in assay [9] was determined as 238 ms; in assay [11], 54.6 ms; in assay [12], 195 ms. The Activity came out at 118% in [6] and 193% in [10].

For the origin of these results see ChEMBL document CHEMBL2150950, “Effect of 4-aryl-2-methyl-5-nitro-1,4-dihydropyridine-3-carboxylates on the guinea pig papillary muscle and isolated human vena saphena magna that is used for coronary artery bypass grafting” (2011).
